Measured values: ChEMBL document CHEMBL4346701, “Synthesis and biological evaluation of tryptophan-derived rhodanine derivatives as PTP1B inhibitors and anti-bacterial agents” (Eur J Med Chem, 2019)
In brackets after ≈: the same amount, converted by molar mass. Activity calls are given as the source filed them. No cut-off for these calls is given here.

How the values were obtained:
[1] = biological target: T1, Receptor-type tyrosine-protein phosphatase F (Homo sapiens, UniProt P10586); test: Inhibition of human recombinant GST-tagged LAR (catalytic domain 1275 to 1613 residues) expressed in Escherichia coli BL21 (DE3) using pNPP as substrate at 20 ug/ml measured for 2 mins by colorimetric analysis
T1 sequence (P10586 whole entry, the tested form may be a part): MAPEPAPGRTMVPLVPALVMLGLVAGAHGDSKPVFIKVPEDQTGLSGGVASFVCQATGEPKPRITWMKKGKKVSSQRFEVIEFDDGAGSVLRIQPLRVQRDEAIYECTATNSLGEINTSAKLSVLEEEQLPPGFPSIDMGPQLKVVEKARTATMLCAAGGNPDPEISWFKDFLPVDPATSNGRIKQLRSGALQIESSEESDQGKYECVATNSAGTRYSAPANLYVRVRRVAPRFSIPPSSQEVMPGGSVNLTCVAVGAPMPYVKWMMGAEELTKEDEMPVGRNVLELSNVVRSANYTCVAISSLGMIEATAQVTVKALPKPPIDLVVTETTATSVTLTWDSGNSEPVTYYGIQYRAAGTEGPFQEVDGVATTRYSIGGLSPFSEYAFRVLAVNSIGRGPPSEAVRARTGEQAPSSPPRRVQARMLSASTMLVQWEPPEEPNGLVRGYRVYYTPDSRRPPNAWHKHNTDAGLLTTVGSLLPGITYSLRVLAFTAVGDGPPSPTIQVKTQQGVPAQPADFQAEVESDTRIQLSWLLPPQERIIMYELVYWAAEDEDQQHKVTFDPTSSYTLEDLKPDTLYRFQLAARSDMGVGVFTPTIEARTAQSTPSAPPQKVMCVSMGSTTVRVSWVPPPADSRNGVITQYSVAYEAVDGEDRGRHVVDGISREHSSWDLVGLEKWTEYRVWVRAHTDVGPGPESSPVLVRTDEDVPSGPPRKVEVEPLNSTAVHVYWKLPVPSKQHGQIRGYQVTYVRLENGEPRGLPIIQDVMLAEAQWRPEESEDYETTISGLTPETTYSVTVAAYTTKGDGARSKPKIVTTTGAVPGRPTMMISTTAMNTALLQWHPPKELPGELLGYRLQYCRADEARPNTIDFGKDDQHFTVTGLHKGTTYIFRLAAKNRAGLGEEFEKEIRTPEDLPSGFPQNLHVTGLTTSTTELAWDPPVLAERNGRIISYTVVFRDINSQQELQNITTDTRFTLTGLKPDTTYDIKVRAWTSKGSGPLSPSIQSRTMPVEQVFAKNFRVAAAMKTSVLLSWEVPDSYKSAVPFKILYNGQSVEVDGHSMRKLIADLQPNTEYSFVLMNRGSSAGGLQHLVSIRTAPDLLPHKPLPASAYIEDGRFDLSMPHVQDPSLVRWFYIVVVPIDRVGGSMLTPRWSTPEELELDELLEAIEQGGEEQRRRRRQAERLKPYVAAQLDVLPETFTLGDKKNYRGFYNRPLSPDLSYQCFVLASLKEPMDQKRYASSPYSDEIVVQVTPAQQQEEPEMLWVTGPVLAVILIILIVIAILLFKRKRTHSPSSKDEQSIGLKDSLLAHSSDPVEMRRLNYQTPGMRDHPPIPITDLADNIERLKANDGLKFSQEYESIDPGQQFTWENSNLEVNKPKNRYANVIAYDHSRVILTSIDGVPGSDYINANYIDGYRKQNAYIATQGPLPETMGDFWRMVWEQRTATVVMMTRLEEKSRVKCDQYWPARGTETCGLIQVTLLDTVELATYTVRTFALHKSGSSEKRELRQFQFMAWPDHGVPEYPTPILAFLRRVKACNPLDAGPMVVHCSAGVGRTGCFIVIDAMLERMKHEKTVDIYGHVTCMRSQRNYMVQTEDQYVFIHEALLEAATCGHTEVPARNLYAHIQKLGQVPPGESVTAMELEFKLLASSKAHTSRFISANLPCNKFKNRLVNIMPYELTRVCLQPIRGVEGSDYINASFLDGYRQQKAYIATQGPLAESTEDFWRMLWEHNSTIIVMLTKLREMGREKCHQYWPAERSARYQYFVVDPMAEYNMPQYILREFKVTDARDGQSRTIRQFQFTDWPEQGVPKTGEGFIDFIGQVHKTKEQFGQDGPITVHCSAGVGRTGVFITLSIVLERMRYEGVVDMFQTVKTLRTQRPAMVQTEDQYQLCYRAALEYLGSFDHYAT
How it was run: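 Single-concentration screen at 20 µg/mL in the pNPP phosphatase assay.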

Staphylococcus aureus [2] = test: Antibacterial activity against Staphylococcus aureus KCTC503 assessed as reduction in bacterial cell growth incubated for 24 hrs by ELISA; assay type: functional; conditions: KCTC503, 24 h
How it was run: (§1)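 MICs determined by serial dilution in 96-well microtiter plates. The strain panel included Gram-positive S. aureus strains and multidrug-resistant clinical isolates. Gatifloxacin, moxifloxacin, norfloxacin and oxacillin served as antibacterial positive controls.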

[3] = biological target: T2, M-phase inducer phosphatase 2 (Homo sapiens, UniProt P30305); test: Inhibition of human recombinant GST-tagged CDC25B expressed in Escherichia coli BL21 (DE3) using pNPP as substrate measured for 2 mins by colorimetric analysis
T2 sequence (P30305 whole entry): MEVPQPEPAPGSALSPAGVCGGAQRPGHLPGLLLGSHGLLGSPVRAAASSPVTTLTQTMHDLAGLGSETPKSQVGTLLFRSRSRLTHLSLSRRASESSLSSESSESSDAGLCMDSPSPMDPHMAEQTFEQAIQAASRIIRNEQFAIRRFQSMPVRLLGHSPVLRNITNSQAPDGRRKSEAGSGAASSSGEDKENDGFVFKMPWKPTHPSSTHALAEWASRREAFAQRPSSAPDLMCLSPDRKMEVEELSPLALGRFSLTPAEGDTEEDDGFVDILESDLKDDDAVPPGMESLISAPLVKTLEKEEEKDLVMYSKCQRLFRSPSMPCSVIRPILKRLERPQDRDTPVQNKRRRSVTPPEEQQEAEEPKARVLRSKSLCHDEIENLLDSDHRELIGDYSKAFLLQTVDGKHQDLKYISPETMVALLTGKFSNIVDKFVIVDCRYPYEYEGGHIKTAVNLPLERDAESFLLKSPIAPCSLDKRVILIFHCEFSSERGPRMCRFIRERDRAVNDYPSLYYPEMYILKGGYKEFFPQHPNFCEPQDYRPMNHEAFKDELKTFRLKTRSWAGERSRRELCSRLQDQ
How it was run: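 pNPP hydrolysis assay. IC50 was derived by regression analysis and given as mean ± SD of three replications.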

Staphylococcus aureus [4] = test: Antibacterial activity against Methicillin-resistant Staphylococcus aureus CCARM 3167 assessed as reduction in bacterial cell growth incubated for 24 hrs by ELISA; assay type: functional; conditions: CCARM 3167, 24 h; how it was run: as §1
[5] = biological target: T3, Tyrosine-protein phosphatase non-receptor type 1 (Homo sapiens, UniProt P18031); test: Competitive inhibition of human recombinant GST-tagged PTP1B expressed in Escherichia coli BL21 (DE3) using pNPP as substrate assessed as inhibitor constant measured for 2 mins by colorimetric analysis
T3 sequence (P18031 whole entry): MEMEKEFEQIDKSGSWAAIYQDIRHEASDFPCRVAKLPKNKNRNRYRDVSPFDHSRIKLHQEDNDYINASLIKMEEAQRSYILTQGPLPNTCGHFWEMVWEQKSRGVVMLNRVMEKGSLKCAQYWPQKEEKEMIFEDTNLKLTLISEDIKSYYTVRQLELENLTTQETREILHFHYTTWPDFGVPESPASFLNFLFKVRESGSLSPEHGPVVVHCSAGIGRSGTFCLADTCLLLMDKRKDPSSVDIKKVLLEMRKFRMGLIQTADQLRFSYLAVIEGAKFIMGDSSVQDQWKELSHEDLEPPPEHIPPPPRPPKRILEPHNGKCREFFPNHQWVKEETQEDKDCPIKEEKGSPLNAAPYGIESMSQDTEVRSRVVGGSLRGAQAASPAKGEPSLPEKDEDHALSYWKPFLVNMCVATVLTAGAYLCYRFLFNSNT

[6] = biological target: T4, Tyrosine-protein phosphatase non-receptor type 1 (Homo sapiens) (UniProt P18031); test: Potency index, ratio of IC50 of oleanolic acid to IC50 of compound inhibition of human recombinant GST-tagged PTP1B expressed in Escherichia coli BL21 (DE3) using pNPP as substrate measured for 2 mins by colorimetric analysis
T4 sequence (whole entry): T3 sequence (P18031 whole entry)

[7] = biological target: T1, Receptor-type tyrosine-protein phosphatase F; test: Inhibition of human recombinant GST-tagged LAR (catalytic domain 1275 to 1613 residues) expressed in Escherichia coli BL21 (DE3) using pNPP as substrate measured for 2 mins by colorimetric analysis
[8] = biological target: T4, Tyrosine-protein phosphatase non-receptor type 1 (Homo sapiens); test: Competitive inhibition of human recombinant GST-tagged PTP1B expressed in Escherichia coli BL21 (DE3) using pNPP as substrate assessed as unchanged Vmax value measured for 2 mins by colorimetric analysis
[9] = biological target: T4, Tyrosine-protein phosphatase non-receptor type 1 (Homo sapiens); test: Competitive inhibition of human recombinant GST-tagged PTP1B expressed in Escherichia coli BL21 (DE3) using pNPP as substrate assessed as increase in Km value measured for 2 mins by colorimetric analysis
[10] = biological target: T4, Tyrosine-protein phosphatase non-receptor type 1 (Homo sapiens); test: Inhibition of human recombinant GST-tagged PTP1B expressed in Escherichia coli BL21 (DE3) using pNPP as substrate incubated for 4 to 16 mins and measured for 2 mins by colorimetric analysis; conditions: TDE = time-dependent effect
How it was run: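 pNPP used as the phosphatase substrate, with the enzyme assay following earlier published work. IC50 obtained by regression analysis and reported as mean ± SD of three replications.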

Staphylococcus aureus [11] = test: Potency index, ratio of MIC of gatifloxacin to MIC of compound for antibacterial activity against Staphylococcus aureus KCTC503 assessed as reduction in bacterial cell growth incubated for 24 hrs by ELISA; assay type: functional

SMILES	inhibition [1]	MIC (Staphylococcus aureus [2]) [µg/mL]	IC50 [3] [µM]	MIC (Staphylococcus aureus [4]) [µg/mL]	Ki [5] [µM]	Ratio IC50 [6]	IC50 [7] [µM]	inhibition [8]	inhibition [9]	inhibition [10]	Ratio (Staphylococcus aureus [11])
O=C(O)C(Cc1c[nH]c2ccccc12)N1C(=O)/C(=C/c2ccc3cc(OCc4ccc(Cl)cc4Cl)ccc3c2)SC1=S (stereo not drawn)	inactive	4 (≈ 6.31 µM)	0.49	4 (≈ 6.31 µM)							
O=C(O)C(Cc1c[nH]c2ccccc12)N1C(=O)/C(=C/c2ccc3cc(OCc4ccc(Br)cc4)ccc3c2)SC1=S (stereo not drawn)		4 (≈ 6.22 µM)	0.32	4 (≈ 6.22 µM)	0.07	8	29.1	Active	Active	Tde	
Cc1ccc(COc2ccc3cc(/C=C4\SC(=S)N(C(Cc5c[nH]c6ccccc56)C(=O)O)C4=O)ccc3c2)cc1 (stereo not drawn)	inactive	2 (≈ 3.46 µM)	0.83	2 (≈ 3.46 µM)							2
